pIC50: −log10 of the molar value. Values after ≈ are worked out from the molar mass of the structure shown. Active and inactive are the calls of the source. No cut-off for these calls is given here.
Columns and labels:
Plasmodium falciparum [1] = test: Antimalarial activity against Plasmodium falciparum 3D7A infected in red blood cells assessed as inhibition of parasite growth after 24 hrs by [3H]hypoxanthine incorporation assay; type: functional, organism-based
In short: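 P. falciparum 3D7 parasitized RBC (0.5% parasitemia, 2% hematocrit) in RPMI-1640 with 5% albumax and 5 μM hypoxanthine. 3H-hypoxanthine was then added for a further 24 h. Cells were harvested onto glass-fiber filters and incorporation was read by scintillation; IC50 was derived.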

[2] = Kinetic solubility of the compound in DMSO/phosphate buffered saline at pH 7.4 by chemiluminescent nitrogen detection method; type: physicochemical; settings: read-out: Kinetic_solubility
In short: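 Kinetic solubility from DMSO stock solution in phosphate-buffered saline, pH 7.4, quantified by chemiluminescent nitrogen detection.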

[3] = Cytotoxicity against human HepG2 cells by ATP bioluminescene method; type: cell-based; settings: read-out: TC50 (the source's name)
Plasmodium falciparum [4] = test: Antimalarial activity against chloroquine and pyrimethamine-resistant Plasmodium falciparum W2 assessed as inhibition of parasite growth; type: functional, organism-based
In short: (§1)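 Growth inhibition by [3H]-hypoxanthine incorporation, which tracks parasite growth. Parasitised RBC culture (0.5% parasitemia, 2% haematocrit) in RPMI-1640 with 5% Albumax and 5 μM hypoxanthine, exposed to serial drug dilutions. Cells harvested onto glass-fibre filters, radioactivity counted, IC50 derived.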

Plasmodium falciparum [5] = test: Antimalarial activity against chloroquine and pyrimethamine-resistant Plasmodium falciparum V1/S assessed as inhibition of parasite growth; type: functional, organism-based; in short: as §1
[6] = Selectivity index, ratio of TC50 for human HepG2 cells to IC50 for Plasmodium falciparum 3D7A; type: toxicity, cell-based; settings: read-out: Selectivity Index
[7] = biological target: Voltage-gated inwardly rectifying potassium channel KCNH2 (Homo sapiens, UniProt Q12809); test: Inhibition of human ERG by IonWorks electrophysiology
Chain of Voltage-gated inwardly rectifying potassium channel KCNH2 (Q12809 whole entry): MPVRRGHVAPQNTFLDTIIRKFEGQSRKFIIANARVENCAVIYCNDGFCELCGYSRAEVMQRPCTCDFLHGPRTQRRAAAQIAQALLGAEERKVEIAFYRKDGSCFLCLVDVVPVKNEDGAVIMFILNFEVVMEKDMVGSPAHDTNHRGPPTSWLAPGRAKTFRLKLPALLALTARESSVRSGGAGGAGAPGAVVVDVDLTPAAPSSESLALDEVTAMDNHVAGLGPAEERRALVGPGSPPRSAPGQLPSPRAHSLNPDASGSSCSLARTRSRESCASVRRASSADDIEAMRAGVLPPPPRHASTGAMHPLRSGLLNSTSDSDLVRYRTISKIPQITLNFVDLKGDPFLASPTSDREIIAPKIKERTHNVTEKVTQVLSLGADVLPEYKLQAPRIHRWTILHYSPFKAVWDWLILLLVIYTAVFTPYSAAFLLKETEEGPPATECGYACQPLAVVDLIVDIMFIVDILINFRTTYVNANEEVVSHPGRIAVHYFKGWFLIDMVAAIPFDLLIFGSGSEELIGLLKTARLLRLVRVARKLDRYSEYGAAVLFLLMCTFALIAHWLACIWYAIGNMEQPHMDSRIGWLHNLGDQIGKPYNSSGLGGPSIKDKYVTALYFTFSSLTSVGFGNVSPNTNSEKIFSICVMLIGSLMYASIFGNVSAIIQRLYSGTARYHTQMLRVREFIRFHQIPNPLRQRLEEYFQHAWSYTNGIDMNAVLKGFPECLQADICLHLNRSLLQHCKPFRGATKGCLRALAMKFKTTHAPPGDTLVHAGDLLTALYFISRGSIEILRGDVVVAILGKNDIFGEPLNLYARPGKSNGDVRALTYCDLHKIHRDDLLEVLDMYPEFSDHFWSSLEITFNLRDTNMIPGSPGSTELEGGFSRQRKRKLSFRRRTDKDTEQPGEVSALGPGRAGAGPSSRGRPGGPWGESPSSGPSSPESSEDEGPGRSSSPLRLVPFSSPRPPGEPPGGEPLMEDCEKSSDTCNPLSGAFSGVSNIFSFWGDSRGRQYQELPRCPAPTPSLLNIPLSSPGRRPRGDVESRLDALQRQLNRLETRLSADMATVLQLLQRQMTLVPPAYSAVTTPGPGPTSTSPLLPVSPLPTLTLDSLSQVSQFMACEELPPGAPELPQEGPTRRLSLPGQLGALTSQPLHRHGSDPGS

[8] = Oral bioavailability in CD1 mouse at 10 mg/kg administered via gavage by LC-MS/MS analysis; type: ADME, organism-based; settings: in vivo
In short: (§2)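 Mice were dosed IV at 1 mg/kg (0.1 mg/mL in 20% encapsine, 5% DMSO in saline) or PO at 10 mg/kg (1 mg/mL suspension in 1% methylcellulose), 10 mL/kg each. After IV dosing, blood was sampled from 5 min to 24 h. Blood was mixed 1:1 with 0.1% saponine and frozen at −80 °C. Samples were acetonitrile-extracted and analyzed by positive-ESI LC-MS/MS.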

[9] = Clearance in CD1 mouse at 1 mg/kg, iv by LC-MS/MS analysis; type: ADME, organism-based; settings: in vivo; in short: as §2
[10] = Solubility of the compound in fasted state simulated intestinal fluid; type: ADME
Plasmodium falciparum [11] = test: Antimalarial activity against erythrocytic stage of Plasmodium falciparum 3D70087/N9 infected in NSG mouse engrafted with human erythrocytes assessed as parasite killing at 100 mg/kg, po qd for 4 days starting from day 3 to day 6 after parasite infection measured 48 hrs after initiation of drug treatment by Giemsa-staining based microscopy; type: functional, organism-based
Plasmodium falciparum [12] = settings: 3D70087/N9, 100 mg/kg

Structure (SMILES) | pIC50 (Plasmodium falciparum [1]) | further results
COC(=O)c1cccc(C(=O)NCCCNc2nc3ccccc3[nH]2)c1 | 6.20 | 
O=C(NCCCNc1nc2ccccc2[nH]1)c1cccc(O)c1 | < 5.30 | 
O=C(NCCCNc1nc2ccccc2[nH]1)c1ccc2c(c1)OCO2 | 5.47 | 
N#Cc1ccc(C(=O)NCCCNc2nc3ccccc3[nH]2)cc1F | 5.86 | 
COc1cc(OC)cc(C(=O)NCCCNc2nc3ccccc3[nH]2)c1 | 6.48 | 
O=C(O)c1cccc(C(=O)NCCCNc2nc3ccccc3[nH]2)c1 | < 5.30 | 
O=C(NCCCNc1nc2ccccc2[nH]1)c1ccc(Cl)c(Cl)c1 | 6.77 | 
O=C(NCCCNc1nc2ccccc2[nH]1)c1cccc(OC(F)(F)F)c1 | 6.43 | 
O=C(NCCCNc1nc2ccccc2[nH]1)c1cccc(CO)c1 | < 5.30 | 
O=C(NCCCNc1nc2ccccc2[nH]1)C1CCNCC1 | < 5.30 | 
O=C(NCCCNc1nc2ccccc2[nH]1)c1cccc(Cl)c1Cl | 5.47 | 
O=C(NCCCNc1nc2ccccc2[nH]1)C1CCCCC1 | 5.74 | 
O=C(NCCCNc1nc2ccccc2[nH]1)c1cccnc1 | < 5.30 | 
CS(=O)(=O)Nc1cccc(C(=O)NCCCNc2nc3ccccc3[nH]2)c1 | < 5.30 | 
O=C(NCCCNc1nc2ccccc2[nH]1)c1cc(F)cc(F)c1 | 6.49 | 
O=C(NCCCNc1nc2ccccc2[nH]1)c1ccc2c(c1)OCCO2 | 5.78 | 
Cc1ccc(C(=O)NCCCNc2nc3ccccc3[nH]2)o1 | 5.65 | 
O=C(Cc1cccc(Cl)c1)NCCCNc1nc2ccccc2[nH]1 | 6.18 | 
O=C(NCCCNc1nc2ccccc2[nH]1)c1ccnc(C(F)(F)F)c1 | 6.60 | solubility kinetic [2]: 349 µM (≈ 127 µg/mL); CC50 [3]: > 100 µM
CCc1nc(N)nc(N)c1-c1ccc(Cl)cc1 [PYRIMETHAMINE] | 7.17 | pIC50 (Plasmodium falciparum [4]): < 4.70; pIC50 (Plasmodium falciparum [5]): < 4.70
COc1cccc(C(=O)NCCCNc2nc3ccccc3[nH]2)c1 | 6.03 | 
O=C(NCCCNc1nc2ccccc2[nH]1)c1ccccc1 | 5.50 | 
O=C(NCCCNc1nc2ccccc2[nH]1)c1cccc(Cl)c1 | 6.52 | 
N#Cc1ccc2[nH]c(NCCCNC(=O)c3cc(Cl)cc(Cl)c3)nc2c1 | 5.83 | 

Structure (SMILES) | pIC50 (Plasmodium falciparum [1]) | further results
O=C(NCCCNc1nc2c(F)cccc2[nH]1)c1cc(Cl)cc(Cl)c1 | 6.52 | 
O=C(NCCCNc1nc2ccccc2[nH]1)c1ccccn1 | < 5.30 | 
CC(C)(C)OC(=O)N1CCC(C(=O)NCCCNc2nc3ccccc3[nH]2)CC1 | 6.05 | solubility kinetic [2]: 393 µM (≈ 158 µg/mL); selectivity ratio [6]: > 111; CC50 [3]: > 100 µM; pIC50 [7]: < 4.30
Cn1cccc1C(=O)NCCCNc1nc2ccccc2[nH]1 | < 5.30 | 
O=C(NCCCNc1nc2cccnc2[nH]1)c1cc(Cl)cc(Cl)c1 | 5.60 | 
CN(CCCNC(=O)c1cc(Cl)cc(Cl)c1)c1nc2ccccc2[nH]1 | 5.74 | 
O=C(NCCCNc1nc2ccccc2[nH]1)c1ccc(CN2CCCC2)cc1 | 5.64 | solubility kinetic [2]: 322 µM (≈ 122 µg/mL); CC50 [3]: > 100 µM
O=C(NC1(c2nc3ccccc3[nH]2)CC1)c1cc(Cl)cc(Cl)c1 | < 5.30 | 
O=C(NCCCNc1nc2ccccc2[nH]1)c1c(Cl)cccc1Cl | < 5.30 | 
O=C(NCCCCc1nc2ccccc2[nH]1)c1cc(Cl)cc(Cl)c1 | < 5.30 | 
O=C(c1cc(Cl)cc(Cl)c1)N1CCN(c2nc3ccccc3[nH]2)CC1 | 5.60 | 
O=C(NCCCNc1nc2ccccc2[nH]1)C1CCC(CO)CC1 (stereo unspecified) | < 5.30 | 
O=C(Nc1cccc(-c2nc3ccccc3[nH]2)c1)c1cc(Cl)cc(Cl)c1 | 5.82 | solubility kinetic [2]: 64 µM (≈ 24.5 µg/mL); selectivity ratio [6]: 17.3; CC50 [3]: 26.3 µM; pIC50 [7]: < 4.83
O=C(NCCCNc1nc2ccccc2[nH]1)c1cc(Cl)cc(Cl)c1 | 7.03 | solubility kinetic [2]: 239 µM (≈ 86.8 µg/mL); bioavailability [8]: 81%; pIC50 (Plasmodium falciparum [4]): 6.39; pIC50 (Plasmodium falciparum [5]): 5.99; clearance [9]: 39.7 mL/min/kg; solubility [10]: > 100 µg/mL; Activity (Plasmodium falciparum [11]): Active; inhibition (Plasmodium falciparum [12]): Active; CC50 [3]: 36.3 µM
O=C(NCCCNc1nc2ccccc2[nH]1)c1ccccc1Cl | 5.98 | 
CN(C)Cc1ccc(C(=O)NCCCNc2nc3ccccc3[nH]2)cc1 | 5.65 | 
O=C(NCC(O)CNc1nc2ccccc2[nH]1)c1cc(Cl)cc(Cl)c1 (stereo unspecified) | 5.86 | 
O=C(NCCCNc1nc2ccccc2[nH]1)c1ccc(Cl)cc1 | 5.97 | 
Cc1cccc(C(=O)NCCCNc2nc3ccccc3[nH]2)c1 | 6.01 | 
O=C(NCCCNc1nc2ccccc2[nH]1)c1ccc(Cl)cc1Cl | 5.39 | 
O=C(NCCCNc1nc2ccccc2[nH]1)C1CCC(O)CC1 (stereo unspecified) | < 5.30 | 
CC(CNC(=O)c1cc(Cl)cc(Cl)c1)CNc1nc2ccccc2[nH]1 (stereo unspecified) | 6.28 | 
CN(CCCNc1nc2ccccc2[nH]1)C(=O)c1cc(Cl)cc(Cl)c1 | < 5.30 | 
O=C(NCCCNc1nc2ccccc2[nH]1)c1ccc2c(c1)CCO2 | 5.49 | 

Structure (SMILES) | pIC50 (Plasmodium falciparum [1]) | further results
O=C(NCCNc1nc2ccccc2[nH]1)c1cc(Cl)cc(Cl)c1 | 5.74 | 
O=C(NCCCNc1nc2cc(F)ccc2[nH]1)c1cc(Cl)cc(Cl)c1 | 6.92 | 
CN(C)C(=O)c1cccc(C(=O)NCCCNc2nc3ccccc3[nH]2)c1 | < 5.30 | 
O=C(NCCCNc1nc2ccccc2[nH]1)c1cccc(C(F)(F)F)c1 | 6.85 | 
O=C(NCCCCNc1nc2ccccc2[nH]1)c1cc(Cl)cc(Cl)c1 | 6.40 | 
O=C(NCCCNc1nc2ccccc2[nH]1)c1cc(Cl)ccc1Cl | 5.92 | 
O=C(NCCCNc1nc2ccccc2[nH]1)c1cncc(Cl)c1 | 6.34 | 
COC(=O)c1ccc2[nH]c(NCCCNC(=O)c3cc(Cl)cc(Cl)c3)nc2c1 | 6.82 | solubility kinetic [2]: 29 µM (≈ 12.2 µg/mL); CC50 [3]: 25.7 µM
N#Cc1cccc(C(=O)NCCCNc2nc3ccccc3[nH]2)c1 | 6.42 | 
O=C(NC1CCN(c2nc3ccccc3[nH]2)C1)c1cc(Cl)cc(Cl)c1 (stereo unspecified) | < 5.30 | 
O=C(O)c1ccc2[nH]c(NCCCNC(=O)c3cc(Cl)cc(Cl)c3)nc2c1 | < 5.30 | 
O=C(NCCCNc1nc2ccccc2[nH]1)c1cccc(CN2CCCC2)c1 | < 5.30 | 
O=C(NCCCNc1nc2ccccc2[nH]1)c1ccncc1 | < 5.30 | 
CN1CCN(Cc2ccc(C(=O)NCCCNc3nc4ccccc4[nH]3)cc2)CC1 | < 5.30 | 
O=C(CCNC(=O)c1cc(Cl)cc(Cl)c1)Nc1nc2ccccc2[nH]1 | 5.38 | 
COc1c(Cl)cc(C(=O)NCCCNc2nc3ccccc3[nH]2)cc1Cl | 7.00 | 
CC(CCNC(=O)c1cc(Cl)cc(Cl)c1)Nc1nc2ccccc2[nH]1 (stereo unspecified) | 5.80 | 
O=C(NCCCNc1nc2ccncc2[nH]1)c1cc(Cl)cc(Cl)c1 | 5.97 | 
O=C(NCCCNc1nc2ccccc2[nH]1)c1cc(Cl)c(O)c(Cl)c1 | < 5.30 | 
Cn1c(NCCCNC(=O)c2cc(Cl)cc(Cl)c2)nc2ccccc21 | < 5.30 | 
Cc1ccc(C(=O)NCCCNc2nc3ccccc3[nH]2)s1 | 5.74 | 
O=C(NCCCNc1nc2ccccc2[nH]1)C1CCOCC1 | 5.58 | 
O=C(NCC1(CNc2nc3ccccc3[nH]2)CC1)c1cc(Cl)cc(Cl)c1 | 5.99 | 

— ChEMBL document CHEMBL3580590, “A Developability-Focused Optimization Approach Allows Identification of in Vivo Fast-Acting Antimalarials: N-[3-[(Benzimidazol-2-yl)amino]propyl]amides” (J Med Chem, 2015)
